Sampled rows, rich in hits. Any-hit rate of the full collection: about 1.7%.
CFTR F508del cor = correctors of CFTR F508del function in bronchial epithelial cells; actives 0.36% (n = 350,000); CFBE cells, YFP halide quenching; stimulated with forskolin plus potentiator P3; % fluorescence drop versus neutral controls; activity (quench increase), % at 7.58 µM;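 active = mean added fluorescence quench of at least 8% versus neutral control, with both replicates also reaching 8%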;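 also: cells transiently co-express mutant CFTR-F508del with the halide-sensitive YFP; corrector assay measuring rescue of mutant channel to the surface after 24 h compound exposure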
Cneo AK release = causes C. neoformans cell lysis; adenylate kinase release luminescence, 4 h; normalised: neutral wells 0, clomiphene wells 100; AID 651654; lysis activity, % at 15 µM; actives 0.2% (n = 360,000);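 active = mean lysis activity across replicates of at least 80%, whatever share of replicates individually reach that level; inactive = mean lysis activity below 80%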
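Assay system: Cryptococcus neoformans yeast cells / Dosing: single-point compound dose / Timing: 4 h at 37 °C static, read 1 h later / Measured by: luminescence of released adenylate kinase using an AK detection reagent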
Ecoli rRNA inh = inhibitors of bacterial rRNA selective over humanized ribosomes; GFP signal change (wild-type ribosome), % (no concentration beside the values); actives 1.6% (n = 350,000); E. coli WT GFP vs humanized-ribosome RFP mutants, fluorescence, 24 h; stronger effect = lower value; DMSO median 0, no signal -100; AID 720706;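 active = significant combined selectivity score with lowered wild-type GFP, culture density cut under 30%, mutant RFP and density less affected; inactive = any of these conditions unmet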
CaV13 ICDI inh = Primary screen for inhibitors of IQ motif and Ca2+-dependent inactivation inhibitor domain binding in CACNA1D, Förster resonance energy transfer in living cells, …. actives 0.098% (n = 340,000). inhibition, % at 12.3 µM. HEK cells, CFP/YFP FRET ICDI-IQ, plate reader, 10 min; percent FRET-ratio fall versus neutral wells;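 active = mean replicate inhibition of at least 30% and at least 1% of replicates passing that level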;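 also: 0% = median of the neutral control wells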
The depositor's hits bear a star.

Results for CC(C)NC(=O)Nc1ccc2c(c1)C(=O)N([C@@H](C)CO)C[C@@H](C)[C@@H](CN(C)Cc1ccncc1)OCCCC[C@@H](C)O2 ?
CFTR F508del cor: -1; Cneo AK release: 0; Ecoli rRNA inh: -1

How did CC(C)c1c(C(=O)N/N=C/c2cccs2)nnn1-c1nonc1N do in these assays?
CFTR F508del cor: -1; Cneo AK release: -1; Ecoli rRNA inh: -6; CaV13 ICDI inh: -6

Results for Cc1noc(C)c1S(=O)(=O)N(C)C[C@@H]1OCCCC[C@H](C)Oc2ccc(NC(=O)Nc3ccc(F)cc3)cc2C(=O)N([C@H](C)CO)C[C@@H]1C ?
CFTR F508del cor: 2; Cneo AK release: -1; Ecoli rRNA inh: 2

Results for COC(=O)c1ccc(COc2ccc(C)cc2[N+](=O)[O-])o1 ?
CFTR F508del cor: -1; Cneo AK release: -1; Ecoli rRNA inh: -24*; CaV13 ICDI inh: -4

Results for C[C@@H]1CCCCO[C@@H](CN(C)C(=O)Nc2cccc3ccccc23)[C@@H](C)CN([C@@H](C)CO)C(=O)c2cc(NC(=O)Nc3cccc4ccccc34)ccc2O1 ?
CFTR F508del cor: 4; Cneo AK release: -2; Ecoli rRNA inh: 7

How did CCn1c(=O)c([N+](=O)[O-])c(N2CCSCC2)c2ccccc21 do in these assays?
CFTR F508del cor: 1; Cneo AK release: -2; Ecoli rRNA inh: -34*; CaV13 ICDI inh: -16

Results for O=C(NC[C@H]1[C@@H](c2ccccc2)[C@@H](CO)N1C(=O)C1CCC1)NC1CCCC1 ?
CFTR F508del cor: 3; Cneo AK release: 97*; Ecoli rRNA inh: -1

What do the screens show for `O=C(C[C@H]1CC[C@@H](NC(=O)Nc2ccccc2F)[C@@H](CO)O1)NCc1ccccc1`?
CFTR F508del cor: -1; Cneo AK release: -1; Ecoli rRNA inh: -4

How did COC(=O)/C(C#N)=C/c1ccc(-c2ccc(S(N)(=O)=O)cc2)o1 do in these assays?
CFTR F508del cor: 5; Cneo AK release: -3; Ecoli rRNA inh: -27*; CaV13 ICDI inh: -13

Results for CCN1CCN(C(=O)c2ccc(CN(c3ccccc3)S(=O)(=O)c3ccccc3)cc2)CC1 ?
Cneo AK release: -1; CaV13 ICDI inh: -3

What do the screens show for `O=S(=O)(c1cccs1)N1CN(Cc2ccccc2)c2nc3ccccc3nc21`?
CaV13 ICDI inh: -4

What do the screens show for `Cc1cc(-c2nnc(SCC(=O)Nc3nc(-c4ccccc4)cs3)o2)no1`?
CFTR F508del cor: -2; Cneo AK release: 2; Ecoli rRNA inh: 0; CaV13 ICDI inh: -16

How did C[C@H](CO)N1C[C@H](C)[C@H](CN(C)Cc2ccc(-c3ccccc3)cc2)Oc2c(NC(=O)c3ccncc3)cccc2C1=O do in these assays?
CFTR F508del cor: -3; Cneo AK release: 111*; Ecoli rRNA inh: -6

How did C[C@H]1CN([C@@H](C)CO)C(=O)CCCn2cc(nn2)CO[C@H]1CN(C)S(=O)(=O)c1ccc(F)cc1 do in these assays?
CFTR F508del cor: 0; Cneo AK release: 2; Ecoli rRNA inh: 0

What do the screens show for `CCN(CC(=O)Nc1ccccc1OC)CC(=O)Nc1c(Cl)ccc(C)c1Cl`?
CFTR F508del cor: 1; Cneo AK release: 0; Ecoli rRNA inh: -26*

Results for CC(C)NC(=O)N(C)C[C@H]1Oc2ccc(NC(=O)c3ccncc3)cc2C(=O)N([C@@H](C)CO)C[C@H]1C ?
CFTR F508del cor: 0; Cneo AK release: 2; Ecoli rRNA inh: 2

What do the screens show for `CN(C=O)c1ccc(CSc2ccccc2)cc1`?
CFTR F508del cor: 0; Cneo AK release: -12; Ecoli rRNA inh: -29*; CaV13 ICDI inh: -5

Results for COc1ccc2nc(SCC(=O)NCCc3ccccc3)[nH]c2c1 ?
CFTR F508del cor: 1; Ecoli rRNA inh: -24*; CaV13 ICDI inh: -5

What do the screens show for `O=C(C[C@H]1CC[C@H]2[C@@H](COC[C@H](O)CN2Cc2ccc(Oc3ccccc3)cc2)O1)N1CCN(c2ccccc2)CC1`?
CFTR F508del cor: 3; Cneo AK release: 2; Ecoli rRNA inh: 0

What do the screens show for `O=C(C1CCCCC1)N1CC(=O)N2[C@@H](CO)[C@H](c3ccc(C#Cc4cccc(F)c4)cc3)[C@@H]2C1`?
CFTR F508del cor: 9.6*; Ecoli rRNA inh: -24

Results for CN(C)CCCN(C(=O)c1ccc(S(=O)(=O)N2CCc3ccccc3C2)cc1)c1nc2c(F)cccc2s1 ?
CFTR F508del cor: 4; Cneo AK release: 0; Ecoli rRNA inh: -47*; CaV13 ICDI inh: -3
